Experimental data of several laboratories.
Protocols differ between the studies behind these lines.
Target: Cytochrome P450 3A4 (CYP3A4, Homo sapiens, UniProt P08684)

C=CC(=O)Nc1cc(Nc2nccc(Nc3cc(Cl)c(F)cc3C(C)(C)O)n2)c(OC)cc1N1CC[C@@H](N(C)C)C1 — inhibition (enzyme activity, inhibitor; human, liver microsomes; 10 µM): 24.3%
CC(C)(C)OC(=O)N[C@H](CSCCC(=O)NCc1cccnc1)CC1CCCCC1 — ΔTm (thermal stability): -2 °C
COc1cc2c(c(OC)c1OC)-c1c(cc3c(c1OC)OCO3)[C@H](OC(=O)c1ccccc1)[C@@](C)(O)[C@@H](C)C2 — IC50 (enzyme activity, inhibitor; 15 min, pH 7.4): 25 µM
COC(=O)C1CCN(C(=O)c2ccc(N(CCO)Cc3cnc4nc(N)nc(N)c4n3)cc2)CC1 — inhibition (enzyme activity, inhibitor, luciferase; 10 µM): -27.6%
O=C(N[C@H](Cc1c[nH]c2ccccc12)C(=O)Nc1ccncc1)c1ccc(-c2cc(F)ccc2F)cc1F — inhibition (enzyme activity, inhibitor; human, liver microsomes; 1 µM): 74%
CCc1cc(/C(C)=N/OCc2ccc(C3CCCCC3)c(C(F)(F)F)c2)ccc1CN1CC(C(=O)O)C1 — inhibition (enzyme activity, inhibitor; human, liver microsomes; 200 µM, 20 min, testosterone probe): 72.7%
CC(=O)c1cccc(OCc2cc(C(=O)N(C)[C@@H](C)c3ccccn3)no2)c1 — IC50 (enzyme activity, inhibitor; human, liver microsomes): 27 µM
CCOC(=O)C1CCN(C(=O)c2ccc(N(CC)Cc3cnc4nc(N)nc(N)c4n3)cc2)CC1 — inhibition (enzyme activity, inhibitor, luciferase; 10 µM): -13.6%
CC(C)(C)OC(=O)N[C@H](CSCCC(=O)NCc1cccnc1)Cc1c[nH]c2ccccc12 — ΔTm (thermal stability): 0.2 °C
COC(=O)C1CCN(C(=O)Cc2ccc(NCc3cnc4nc(N)nc(N)c4n3)cc2)CC1 — inhibition (enzyme activity, inhibitor, luciferase; 10 µM): -1.83%
NCCCCCC(=O)NCc1cccnc1 — ΔTm (thermal stability): -0.2 °C
CCN(Cc1cnc2nc(N)nc(N)c2n1)c1ccc(C(=O)N2CCC(C(=O)OC)CC2)cc1 — inhibition (enzyme activity, inhibitor, luciferase; 10 µM): -13.9%
CC1(C)CCC2(CC1)N[C@@H](C(=O)N[C@@H]1CC[C@@H](C(N)=O)OC1)[C@H](c1ccnc(Cl)c1F)[C@]21C(=O)Nc2cc(Cl)ccc21 — kinact (enzyme activity, inhibitor; human, liver microsomes; with preincubation, midazolam probe): 0.00103 s⁻¹
